Test results from ChEMBL document CHEMBL2010670, “Discovery of a clinical stage multi-kinase inhibitor sodium (E)-2-{2-methoxy-5-[(2',4',6'-trimethoxystyrylsulfonyl)methyl]phenylamino}acetate (ON 01910.Na): synthesis, structure-activity relationship, and biological activity” (J Med Chem, 2011).

How the values were obtained:
[1] = system: BT-20; experiment: Cytotoxicity against human BT20 cells after 96 hrs by trypan blue exclusion assay; assay type: functional, cell-based; details: BT-20, 96 h
Method in brief: (§1)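 Cells grown in DMEM or RPMI with 10% FBS and penicillin-streptomycin, seeded at 1.0 × 10⁵ cells/mL/well in 6-well dishes. Compound added at a range of concentrations 24 h after seeding. Viable cells counted by trypan blue exclusion from duplicate wells after 96 h of exposure; dose-response end point.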

[2] = system: T47D; experiment: Cytotoxicity against human T47D cells after 96 hrs by trypan blue exclusion assay; assay type: functional, cell-based
Method in brief: (§2)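 Cells grown in DMEM or RPMI with 10% FBS and 1 unit/mL penicillin-streptomycin, seeded at 1.0 × 10⁵ cells/mL/well in 6-well dishes; compound added 24 h later at various concentrations. After 96 h of treatment, viable cells counted by trypan blue exclusion in duplicate wells; dose-response end point.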

[3] = system: BT-474; experiment: Cytotoxicity against human BT474 cells after 96 hrs by trypan blue exclusion assay; assay type: functional, cell-based; details: BT-474, 96 h; method in brief: as §1
[4] = system: MDA-MB-157; experiment: Cytotoxicity against human MDA-MB-157 cells after 96 hrs by trypan blue exclusion assay; assay type: functional, cell-based; details: MDA-MB-157, 96 h; method in brief: as §1
[5] = system: HCC70; experiment: Cytotoxicity against human HCC70 cells after 96 hrs by trypan blue exclusion assay; assay type: functional, cell-based; details: HCC70, 96 h; method in brief: as §1
[6] = system: PC-3; experiment: Cytotoxicity against human PC3 cells after 96 hrs by trypan blue exclusion assay; assay type: functional, cell-based; details: PC-3, 96 h; method in brief: as §1
[7] = Cytotoxicity against human U87 cells after 96 hrs by trypan blue exclusion assay; assay type: functional, cell-based, U-87MG ATCC; details: U-87 MG; method in brief: as §2
[8] = system: A549; experiment: Cytotoxicity against human A549 cells after 96 hrs by trypan blue exclusion assay; assay type: functional, cell-based; details: A549, 96 h; method in brief: as §1
[9] = system: NCI-H1975; experiment: Cytotoxicity against human NCI-H1975 cells after 96 hrs by trypan blue exclusion assay; assay type: functional, cell-based; details: NCI-H1975, 96 h; method in brief: as §1
[10] = system: NCI-H187; experiment: Cytotoxicity against human NCI-H187 cells after 96 hrs by trypan blue exclusion assay; assay type: functional, cell-based; details: NCI-H187, 96 h; method in brief: as §1
[11] = system: NCI-H417; experiment: Cytotoxicity against human NCI-N417 cells after 96 hrs by trypan blue exclusion assay; assay type: functional, cell-based; details: NCI-H417, 96 h; method in brief: as §1
[12] = system: AGS; experiment: Cytotoxicity against human AGS cells after 96 hrs by trypan blue exclusion assay; assay type: functional, cell-based; method in brief: as §1
[13] = Cytotoxicity against human RF1 cells after 96 hrs by trypan blue exclusion assay; assay type: functional, cell-based; details: RF1, 96 h; method in brief: as §2
[14] = Cytotoxicity against human RF48 cells after 96 hrs by trypan blue exclusion assay; assay type: functional, cell-based; details: RF48, 96 h; method in brief: as §2
[15] = system: HeLa; experiment: Cytotoxicity against human HeLa cells after 96 hrs by trypan blue exclusion assay; assay type: functional, cell-based; method in brief: as §1
[16] = system: COLO 205; experiment: Cytotoxicity against human COLO205 cells after 96 hrs by trypan blue exclusion assay; assay type: functional, cell-based; details: COLO 205, 96 h; method in brief: as §1
[17] = system: DLD-1; experiment: Cytotoxicity against human DLD1 cells after 96 hrs by trypan blue exclusion assay; assay type: functional, cell-based; details: DLD-1, 96 h; method in brief: as §1
[18] = system: HCT-116; experiment: Cytotoxicity against human HCT116 cells after 96 hrs by trypan blue exclusion assay; assay type: functional, cell-based; details: HCT-116, 96 h; method in brief: as §1
[19] = system: RPMI-7951; experiment: Cytotoxicity against human RPMI7951 cells after 96 hrs by trypan blue exclusion assay; assay type: functional, cell-based; details: RPMI-7951, 96 h; method in brief: as §2
[20] = Cytotoxicity against human WM983A cells after 96 hrs by trypan blue exclusion assay; assay type: functional, cell-based; method in brief: as §2
[21] = Cytotoxicity against human WM3211 cells after 96 hrs by trypan blue exclusion assay; assay type: functional, cell-based; details: WM3211, 96 h; method in brief: as §2
[22] = Cytotoxicity against human WM1341D cells after 96 hrs by trypan blue exclusion assay; assay type: functional, cell-based; method in brief: as §2
[23] = Cytotoxicity against human WM793 cells after 96 hrs by trypan blue exclusion assay; assay type: functional, cell-based; details: WM793, 96 h; method in brief: as §2
[24] = Cytotoxicity against human 451LU cells after 96 hrs by trypan blue exclusion assay; assay type: functional, cell-based; method in brief: as §1
[25] = Cytotoxicity against human DND1A cells after 96 hrs by trypan blue exclusion assay; assay type: functional, cell-based; method in brief: as §1
[26] = Cytotoxicity against human GRANTA-519 cells after 96 hrs by trypan blue exclusion assay; assay type: functional, cell-based; details: Granta-519, 96 h; method in brief: as §1
[27] = system: KB; experiment: Cytotoxicity against human KB cells after 96 hrs by trypan blue exclusion assay; assay type: functional, cell-based; method in brief: as §1
[28] = system: U-937; experiment: Cytotoxicity against human U937 cells after 96 hrs by trypan blue exclusion assay; assay type: functional, cell-based; details: U-937, 96 h; method in brief: as §2
[29] = system: LP-1; experiment: Cytotoxicity against human LP-1 cells after 96 hrs by trypan blue exclusion assay; assay type: functional, cell-based; details: LP-1, 96 h; method in brief: as §1
[30] = system: OPM-2; experiment: Cytotoxicity against human OPM2 cells after 96 hrs by trypan blue exclusion assay; assay type: functional, cell-based; details: OPM-2, 96 h; method in brief: as §1
[31] = Cytotoxicity against human […] cells after 96 hrs by trypan blue exclusion assay; assay type: functional, cell-based; method in brief: as §2
[32] = system: HL-60; experiment: Cytotoxicity against human HL60 cells after 96 hrs by trypan blue exclusion assay; assay type: functional, cell-based; details: HL-60, 96 h; method in brief: as §1
[33] = Cytotoxicity against human KG1a cells after 96 hrs by trypan blue exclusion assay; assay type: functional, cell-based; details: KG-1a; method in brief: as §1
[34] = system: HEL; experiment: Cytotoxicity against human HEL cells after 96 hrs by trypan blue exclusion assay; assay type: functional, cell-based; method in brief: as §1
[35] = system: Daudi; experiment: Cytotoxicity against human Daudi cells after 96 hrs by trypan blue exclusion assay; assay type: functional, cell-based; method in brief: as §1
[36] = system: Raji; experiment: Cytotoxicity against human Raji cells after 96 hrs by trypan blue exclusion assay; assay type: functional, cell-based; method in brief: as §2
[37] = Cytotoxicity against human PS41 cells after 96 hrs by trypan blue exclusion assay; assay type: cell-based; details: PS41, 96 h; method in brief: as §1
[38] = system: HUVEC; experiment: Cytotoxicity against HUVEC after 96 hrs by trypan blue exclusion assay; assay type: cell-based; details: Homo sapiens; method in brief: as §1
[39] = Cytotoxicity against multidrug-resistant human MES-SA/Dx5 cells assessed as cell viability after 96 hrs by trypan blue exclusion; assay type: functional, cell-based; details: MES-SA/Dx5, 96 h; method in brief: as §2
[40] = system: CEM/C2; experiment: Cytotoxicity against multidrug-resistant human CEM/C2 cells assessed as cell viability after 96 hrs by trypan blue exclusion; assay type: functional, cell-based; details: CEM/C2, 96 h; method in brief: as §2
[41] = system: 2008; experiment: Cytotoxicity against human 2008 cells assessed as cell viability after 96 hrs by trypan blue exclusion; assay type: functional, cell-based; details: Homo sapiens, 2008, 96 h; method in brief: as §1
[42] = system: HFL1; experiment: Cell cycle arrest in human HFL1 cells assessed as accumulation of cells in G2/M phase at 0.1 to 1 uM after 24 hrs by propidium iodide staining-based flow cytometric analysis; assay type: ADME; details: hfl1, 24 h
Method in brief: (§3)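 DMEM with 10% FBS; 1.0 × 10⁶ cells/dish, treated 24 h after plating and harvested 24 h after treatment. Trypsinized cells were pooled with floating cells, PBS-washed and fixed in ice-cold 70% ethanol for ≥24 h. Cells were stained with propidium iodide plus RNase A for 30 min at 37 °C. DNA content was read by flow cytometry with cell-cycle modelling.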

[43] = system: HFL1; experiment: Cell cycle arrest in human HFL1 cells assessed as accumulation at G1 phase at 0.1 to 1 uM after 24 hrs by propidium iodide staining-based flow cytometric analysis; assay type: ADME; details: hfl1, 24 h; method in brief: as §3
[44] = system: BT-20; experiment: Antitumor activity in human BT20 cells xenografted in NCR-nu/nu, Taconic mouse assessed as decrease in tumor volume at 200 mg/kg, ip administered every other day for 22 days relative to control; assay type: functional; details: route intraperitoneal
Method in brief: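 Female athymic NCR-nu/nu mice received 0.5–1.0 x10⁷ BT20 cells subcutaneously in the hind leg. Dosing began about 14 days later, with tumors near 70 mm³. Groups of N=9 got 200 mg/kg in PBS or PBS vehicle, Q2D x 20. Two tumor dimensions were measured by caliper three times weekly, and V = L×S²×π/6. Body weight and toxicity signs were tracked. Group means ±SEM.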

[45] = Aqueous solubility of the compound; assay type: physicochemical; details: water

With `COc1cc(OC)c(/C=C/S(=O)(=O)Cc2ccc(OC)c(NCC(=O)[O-])c2)c(OC)c1.[Na+]` [RIGOSERTIB SODIUM] as the compound, how does the IC50 [1] read?
Its IC50 is 80 nM.

What about the IC50 [2] of the same compound?
The IC50 was 170 nM.

What about the IC50 [3] of the same compound?
The IC50 was 50 nM.

What about the IC50 [4] of the same compound?
The IC50 was 75 nM.

And the IC50 [5]?
The IC50 was 75 nM.

What about the IC50 [6] of the same compound?
The IC50 was 150 nM.

And the IC50 [7]?
Its IC50 is 80 nM.

What about the IC50 [8] of the same compound?
The IC50 was 90 nM.

And the IC50 [9]?
Its IC50 is 90 nM.

And the IC50 [10]?
The IC50 was 80 nM.

And the IC50 [11]?
The IC50 was 80 nM.

And the IC50 [12]?
The IC50 was 80 nM.

What about the IC50 [13] of the same compound?
The IC50 was 50 nM.

And the IC50 [14]?
The IC50 was 50 nM.

And the IC50 [15]?
The IC50 was 100 nM.

What about the IC50 [16] of the same compound?
The IC50 was 150 nM.

What about the IC50 [17] of the same compound?
Its IC50 is 150 nM.

What about the IC50 [18] of the same compound?
The IC50 was 75 nM.

What about the IC50 [19] of the same compound?
Its IC50 is 25 nM.

What about the IC50 [20] of the same compound?
Its IC50 is 40 nM.

What about the IC50 [21] of the same compound?
The IC50 was 75 nM.

What about the IC50 [22] of the same compound?
The IC50 was 100 nM.

What about the IC50 [23] of the same compound?
The IC50 was 75 nM.

And the IC50 [24]?
Its IC50 is 25 nM.

And the IC50 [25]?
Its IC50 is 75 nM.

And the IC50 [26]?
Its IC50 is 75 nM.

What about the IC50 [27] of the same compound?
The IC50 was 70 nM.

What about the IC50 [28] of the same compound?
Its IC50 is 10 nM.

What about the IC50 [29] of the same compound?
Its IC50 is 30 nM.

And the IC50 [30]?
Its IC50 is 15 nM.

What about the IC50 [31] of the same compound?
The IC50 was 10 nM.

And the IC50 [32]?
Its IC50 is 20 nM.

What about the IC50 [33] of the same compound?
The IC50 was 30 nM.

And the IC50 [34]?
The IC50 was 50 nM.

What about the IC50 [35] of the same compound?
The IC50 was 150 nM.

And the IC50 [36]?
The IC50 was 75 nM.

What about the IC50 [37] of the same compound?
The IC50 was greater than 100000 nM.

What about the IC50 [38] of the same compound?
The IC50 was greater than 100000 nM.

What about the IC50 [39] of the same compound?
The IC50 was 100 nM.

What about the IC50 [40] of the same compound?
Its IC50 is 50 nM.

What about the IC50 [41] of the same compound?
Its IC50 is 150 nM.

And the Activity [42]?
Its Activity is “Toxic”.

And the Activity [43]?
Its Activity is “Toxic”.

And the “fold change (FC)” value [44]?
The value was 2.5.

What about the solubility [45] of the same compound?
Its solubility is 28 mg/mL.
